Laboratory results from ChEMBL document CHEMBL1153402, “Pyrido[2,3-e]-1,2,4-triazolo[4,3-a]pyrazin-1-one as a new scaffold to develop potent and selective human A3 adenosine receptor antagonists. Synthesis, pharmacological evaluation, and ligand-receptor modeling studies” (J Med Chem, 2009).

How the values were obtained:
Adenosine receptor A3 [1] = target: T1, Adenosine receptor A3 (Homo sapiens, UniProt P0DMS8); experiment: Displacement of [125I]AB-MECA from human cloned adenosine A3 receptor expressed in CHO cells; format: cell-based
T1 sequence (P0DMS8 whole entry): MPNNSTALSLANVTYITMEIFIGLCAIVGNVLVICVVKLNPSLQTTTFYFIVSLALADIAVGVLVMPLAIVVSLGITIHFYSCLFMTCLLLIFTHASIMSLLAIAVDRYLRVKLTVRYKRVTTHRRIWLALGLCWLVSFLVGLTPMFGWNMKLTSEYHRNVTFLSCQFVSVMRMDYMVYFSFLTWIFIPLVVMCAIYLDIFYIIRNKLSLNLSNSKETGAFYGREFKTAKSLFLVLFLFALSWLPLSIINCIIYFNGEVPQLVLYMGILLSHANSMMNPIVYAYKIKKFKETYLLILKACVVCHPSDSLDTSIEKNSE

[2] = target: T2, Adenosine receptor A1 (Homo sapiens) (UniProt P30542); experiment: Displacement of [3H]DPCPX from human cloned adenosine A1 receptor expressed in CHO cells at 10 uM; format: cell-based
T2 sequence (whole entry): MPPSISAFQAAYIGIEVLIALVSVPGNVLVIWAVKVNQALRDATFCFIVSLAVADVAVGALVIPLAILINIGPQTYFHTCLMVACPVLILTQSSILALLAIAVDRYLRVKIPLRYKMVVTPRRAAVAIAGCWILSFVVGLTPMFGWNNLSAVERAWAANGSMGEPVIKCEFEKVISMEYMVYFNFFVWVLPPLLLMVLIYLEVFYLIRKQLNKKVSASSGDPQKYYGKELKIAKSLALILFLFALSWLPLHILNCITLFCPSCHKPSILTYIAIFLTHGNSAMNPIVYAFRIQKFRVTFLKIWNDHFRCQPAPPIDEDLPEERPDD
How it was run: (§1)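 CHO cell membranes stably expressing hA1 or hA2A; radioligands [3H]DPCPX (hA1, Kd 3 nM) and [3H]NECA (hA2A, Kd 30 nM). IC50 from five displacer concentrations in triplicate, nonlinear regression; Ki by Cheng–Prusoff; four separate assays. Single-point values as percent inhibition of specific binding at 10 μM.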

Adenosine receptor A2a = Adenosine receptor A2a (Homo sapiens, UniProt P29274); experiment: Displacement of [3H]NECA from human cloned adenosine A2A receptor expressed in CHO cells at 10 uM; format: cell-based; how it was run: as §1
Adenosine receptor A1 [3] = target: T3, Adenosine receptor A1 (Bos taurus, UniProt P28190); experiment: Displacement of [3H]DPCPX from bovine brain cortical membrane adenosine A1 receptor
T3 sequence (P28190 whole entry): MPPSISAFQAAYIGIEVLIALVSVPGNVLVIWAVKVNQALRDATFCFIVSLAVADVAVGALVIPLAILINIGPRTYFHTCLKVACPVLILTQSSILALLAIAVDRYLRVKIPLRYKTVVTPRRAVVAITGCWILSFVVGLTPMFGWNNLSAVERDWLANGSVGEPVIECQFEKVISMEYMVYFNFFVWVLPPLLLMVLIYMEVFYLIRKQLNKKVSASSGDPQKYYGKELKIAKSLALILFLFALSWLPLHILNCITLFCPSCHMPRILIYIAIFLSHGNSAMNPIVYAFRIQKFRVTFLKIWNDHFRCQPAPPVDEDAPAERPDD

Bos taurus = species on record: Bos taurus; experiment: Displacement of [3H]CGS 21680 from bovine striatal membrane adenosine A2A receptor at 20 uM
How it was run: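 IC50 from five concentrations in triplicate, nonlinear regression; Ki via Cheng–Prusoff from four assays. Single-point values as percent inhibition at 20 μM.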

Adenosine receptor A3 [4] = target: T1, Adenosine receptor A3; experiment: Antagonist activity at human adenosine A3 receptor expressed in CHO cells assessed as blockade of NECA-mediated inhibition of forskolin-stimulated cAMP accumulation; format: functional, cell-based
How it was run: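 CHO cells stably expressing hA3, plated 48 h, preincubated 15 min at 37 °C with Ro 20-1724 (20 μM) and adenosine deaminase (1 U/mL). Compound (1 nM–10 μM; DMSO stock diluted in water) added 15 min before 100 nM NECA, with 1 μM forskolin stimulation. Lysis in 0.4 N HCl; cAMP by competitive protein binding with [3H]cAMP. EC50 by sigmoid nonlinear regression; three experiments.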

Adenosine receptor A1 [5] = target: T4, Adenosine receptor A1 (Rattus norvegicus, UniProt P25099); experiment: Displacement of [3H]DPCPX from adenosine A1 receptor in Wistar rat brain membrane; format: cell membranes
T4 sequence (P25099 whole entry): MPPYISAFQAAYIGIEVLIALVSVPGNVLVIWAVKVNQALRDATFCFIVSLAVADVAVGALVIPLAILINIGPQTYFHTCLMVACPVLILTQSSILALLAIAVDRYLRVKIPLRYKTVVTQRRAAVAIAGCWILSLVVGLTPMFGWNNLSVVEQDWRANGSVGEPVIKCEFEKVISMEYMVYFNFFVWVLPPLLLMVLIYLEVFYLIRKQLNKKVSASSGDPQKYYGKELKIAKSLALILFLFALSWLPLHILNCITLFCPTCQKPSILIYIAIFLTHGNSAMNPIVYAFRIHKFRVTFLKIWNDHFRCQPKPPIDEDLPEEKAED
How it was run: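 Nonspecific binding defined with 20 μM R-PIA. Filtration on GF/C filters. IC50 by nonlinear regression over five displacer concentrations in triplicate; Ki via Cheng–Prusoff.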

[6] = target: Adenosine receptor A2a (Rattus norvegicus) (UniProt P30543); experiment: Displacement of [3H]CGS21680 adenosine A2A receptor in Wistar rat brain membrane at 10 uM; format: cell membranes
[7] = target: T5, Adenosine receptor A3 (Rattus norvegicus) (UniProt P28647); experiment: Displacement of [125I]AB-MECA from Wistar rat adenosine A3 receptor expressed in HEK293/EBNA cells by gamma-scintillation spectrometry at 1 uM; format: cell-based
T5 sequence (whole entry): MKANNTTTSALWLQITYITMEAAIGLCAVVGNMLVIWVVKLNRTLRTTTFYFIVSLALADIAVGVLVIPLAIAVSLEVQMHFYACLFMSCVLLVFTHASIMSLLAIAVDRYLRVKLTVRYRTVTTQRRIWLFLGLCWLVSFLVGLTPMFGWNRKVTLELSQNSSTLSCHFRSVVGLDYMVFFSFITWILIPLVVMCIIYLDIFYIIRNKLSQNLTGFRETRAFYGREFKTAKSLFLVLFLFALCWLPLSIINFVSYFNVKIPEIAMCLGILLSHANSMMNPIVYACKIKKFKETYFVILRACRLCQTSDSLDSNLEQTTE

Hippocampus [8] = experiment: Neuroprotective effect against 7-mins oxygen-glucose deprivation triggered neuronal injury in Wistar rat hippocampal CA1 region assessed as recovery of field excitatory post synaptic potential at 10 nM relative to control; format: functional
How it was run: (§2)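 Rat hippocampal slices; CA1 stratum radiatum stimulated (80 μs, 0.066 Hz) with fEPSP at 40–50% of maximum, amplitude expressed as percent of 5 min pre-OGD baseline. OGD: glucose-free aCSF gassed 95% N2/5% CO2 for 7 or 30 min, then reperfusion with oxygenated glucose aCSF. Compound 10 nM (DMSO stock diluted in aCSF) applied 15 min before, during and 5 min after OGD. Anoxic depolarization recorded as negative dc shift, latency from OGD onset; unpaired two-tailed t test.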

Hippocampus [9] = experiment: Neuroprotective effect against 30-mins oxygen-glucose deprivation triggered neuronal injury in Wistar rat hippocampus CA1 region assessed as delay in anoxic depolarization latency at 10 nM relative to control; format: functional; how it was run: as §2

Chain of Adenosine receptor A2a (Rattus norvegicus) (P30543 whole entry): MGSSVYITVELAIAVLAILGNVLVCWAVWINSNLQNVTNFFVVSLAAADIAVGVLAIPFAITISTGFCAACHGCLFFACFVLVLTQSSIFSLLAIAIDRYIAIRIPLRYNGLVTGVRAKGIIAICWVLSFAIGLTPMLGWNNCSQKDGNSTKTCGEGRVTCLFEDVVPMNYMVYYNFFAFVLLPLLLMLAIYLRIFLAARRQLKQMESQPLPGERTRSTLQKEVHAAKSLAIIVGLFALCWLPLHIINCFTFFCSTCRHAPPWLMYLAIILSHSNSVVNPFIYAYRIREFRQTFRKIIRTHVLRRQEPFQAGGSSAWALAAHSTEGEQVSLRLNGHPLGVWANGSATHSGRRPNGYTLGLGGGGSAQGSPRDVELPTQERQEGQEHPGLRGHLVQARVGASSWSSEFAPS
Chain of Adenosine receptor A2a (P29274 whole entry): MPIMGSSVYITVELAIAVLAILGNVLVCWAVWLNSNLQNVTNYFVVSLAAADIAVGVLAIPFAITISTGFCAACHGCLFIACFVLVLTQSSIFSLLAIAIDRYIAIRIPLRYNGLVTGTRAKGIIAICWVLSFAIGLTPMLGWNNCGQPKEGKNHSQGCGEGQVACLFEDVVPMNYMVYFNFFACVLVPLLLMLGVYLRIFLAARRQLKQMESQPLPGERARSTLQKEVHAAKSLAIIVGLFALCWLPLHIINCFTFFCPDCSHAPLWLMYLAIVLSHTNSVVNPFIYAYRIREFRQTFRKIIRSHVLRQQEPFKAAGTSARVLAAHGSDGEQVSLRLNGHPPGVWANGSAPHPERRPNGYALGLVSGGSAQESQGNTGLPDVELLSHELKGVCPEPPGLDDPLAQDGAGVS

Ki (Adenosine receptor A3 [1]): 4.54 nM
Activity [2]: 38%
Activity (Adenosine receptor A2a): 27%
Ki (Adenosine receptor A1 [3]): 355 nM
Activity (Bos taurus): 7%
EC50 (Adenosine receptor A3 [4]): 36.3 nM
Ki (Adenosine receptor A1 [5]): 587 nM
Activity [6]: 34%
Activity [7]: 0%
Compound: COc1ccc(-n2nc3c(NC(=O)c4ccccc4)nc4ncccc4n3c2=O)cc1
Activity (Hippocampus [8]): 77.6%
Activity (Hippocampus [9]): 8.9
